Source: publication PMC10849882 (The Journal of Cell Biology, 2024)
pIC50: −log10 of the molar value.

Tests used:
IMPDH1(546)-WT = IMPDH1(546)-WT (Homo sapiens, UniProt P20839); assay: IMPDH1 activity assay, GTP inhibition; assay type: biochemical
Method in brief: (§1)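 Recombinant human retinal-variant enzyme (E. coli BL21(DE3), 6xHis-SUMO tag removed by ULP1, gel filtration). Enzyme diluted ≥100-fold to 1 µM in pH 7.0 HEPES/KCl/DTT buffer. Preincubated 30 min at 20°C with 1 mM ATP, 1 mM IMP, 1 mM MgCl2 and varying GTP. Started with 300 µM NAD+. NADH read at A340, 25°C, each minute for 15 min. Rate from a 2–7 min slope. Triplicate; four-parameter variable-slope fit with 90% CI.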

IMPDH1(595)-Y12A-S477D = IMPDH1(595)-Y12A-S477D (Homo sapiens, UniProt P20839, S477D/Y12A); assay: IMPDH1 activity assay, GTP inhibition; assay type: biochemical
Method in brief: (§2)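 Enzyme at 1 µM in pH 7.0 HEPES/KCl/DTT activity buffer, preincubated 30 min at 20°C with 1 mM ATP, 1 mM IMP, 1 mM MgCl2 and graded GTP. Reaction started with 300 µM NAD+. NADH followed at 340 nm (25°C, per minute, 15 min) against a standard curve. Specific activity from the 2–7 min slope; three measurements per point. IC50 and Hill coefficient from a least-squares four-parameter fit, 90% confidence intervals.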

IMPDH1(595)-Y12A = IMPDH1(595)-Y12A (Homo sapiens, UniProt P20839, Y12A); assay: IMPDH1 activity assay, GTP inhibition; assay type: biochemical
Method in brief: as §2

IMPDH1(546)-Y12A-S477D = IMPDH1(546)-Y12A-S477D (Homo sapiens, UniProt P20839, S477D/Y12A); assay: IMPDH1 activity assay, GTP inhibition; assay type: biochemical
Method in brief: as §2

IMPDH1(595)-S477D = IMPDH1(595)-S477D (Homo sapiens, UniProt P20839, S477D); assay: IMPDH1 activity assay, GTP inhibition; assay type: biochemical
Method in brief: as §1

IMPDH1(546)-S477D = IMPDH1(546)-S477D (Homo sapiens, UniProt P20839, S477D); assay: IMPDH1 activity assay, GTP inhibition; assay type: biochemical
Method in brief: as §1

IMPDH1(595)-WT = IMPDH1(595)-WT (Homo sapiens, UniProt P20839); assay: IMPDH1 activity assay, GTP inhibition; assay type: biochemical
Method in brief: as §1

IMPDH1(546)-Y12A = IMPDH1(546)-Y12A (Homo sapiens, UniProt P20839, Y12A); assay: IMPDH1 activity assay, GTP inhibition; assay type: biochemical
Method in brief: as §2

HeLa cells = assay: Ribavirin-induced IMPDH filament assembly in cells, immunofluorescence; assay type: cell-based, human; conditions: 1 mM ribavirin for 2 h
Method in brief: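 HeLa (ATCC CCL-2) in DMEM/10% FBS, 37°C, 5% CO2. Seeded 4×10^4 cells/well on chambered glass slides and transfected next day with 328 ng plasmid (TransIT-HeLaMONSTER). After 48 h, fixed in 4% paraformaldehyde and Triton-permeabilised. Stained with anti-IMPDH2 (endogenous plus transfected), anti-FLAG and DAPI. Imaged by widefield 40×. Two biological replicates, ≥100 cells counted per condition.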

[1] = Hill coefficient of GTP inhibition curve

IMPDH1(595)-Y12A-S477D, sequence (P20839 1-509 Y12A/S477D): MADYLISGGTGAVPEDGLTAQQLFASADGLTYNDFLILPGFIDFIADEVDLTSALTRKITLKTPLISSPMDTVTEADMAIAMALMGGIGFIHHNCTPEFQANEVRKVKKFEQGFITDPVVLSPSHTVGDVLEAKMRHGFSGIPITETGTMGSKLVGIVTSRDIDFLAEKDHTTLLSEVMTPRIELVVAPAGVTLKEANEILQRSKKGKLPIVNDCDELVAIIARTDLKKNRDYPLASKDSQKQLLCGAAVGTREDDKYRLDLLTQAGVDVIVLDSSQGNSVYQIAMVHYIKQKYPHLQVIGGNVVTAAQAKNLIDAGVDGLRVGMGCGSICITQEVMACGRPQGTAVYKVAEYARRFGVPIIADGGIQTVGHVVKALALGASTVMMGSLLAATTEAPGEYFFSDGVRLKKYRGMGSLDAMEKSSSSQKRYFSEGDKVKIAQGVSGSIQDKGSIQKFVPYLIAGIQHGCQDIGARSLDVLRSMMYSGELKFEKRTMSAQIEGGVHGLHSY
IMPDH1(546)-Y12A-S477D, sequence (P20839 1-509 Y12A/S477D): as above
IMPDH1(546)-WT, sequence (P20839 1-509 limits assumed): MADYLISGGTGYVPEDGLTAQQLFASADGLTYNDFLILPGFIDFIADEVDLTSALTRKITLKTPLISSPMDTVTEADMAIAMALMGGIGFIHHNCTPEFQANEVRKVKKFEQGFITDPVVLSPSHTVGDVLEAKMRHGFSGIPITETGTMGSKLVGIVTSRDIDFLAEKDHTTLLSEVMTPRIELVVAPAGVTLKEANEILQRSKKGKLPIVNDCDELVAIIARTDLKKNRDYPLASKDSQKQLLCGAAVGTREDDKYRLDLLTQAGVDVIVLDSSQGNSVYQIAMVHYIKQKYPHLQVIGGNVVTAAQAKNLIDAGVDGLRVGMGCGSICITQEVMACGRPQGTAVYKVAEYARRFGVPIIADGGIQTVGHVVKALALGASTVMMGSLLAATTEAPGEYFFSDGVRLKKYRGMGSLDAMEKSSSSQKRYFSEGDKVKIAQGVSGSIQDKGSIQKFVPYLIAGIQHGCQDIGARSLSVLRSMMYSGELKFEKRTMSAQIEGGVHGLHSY
IMPDH1(595)-S477D, sequence (P20839 1-509 S477D): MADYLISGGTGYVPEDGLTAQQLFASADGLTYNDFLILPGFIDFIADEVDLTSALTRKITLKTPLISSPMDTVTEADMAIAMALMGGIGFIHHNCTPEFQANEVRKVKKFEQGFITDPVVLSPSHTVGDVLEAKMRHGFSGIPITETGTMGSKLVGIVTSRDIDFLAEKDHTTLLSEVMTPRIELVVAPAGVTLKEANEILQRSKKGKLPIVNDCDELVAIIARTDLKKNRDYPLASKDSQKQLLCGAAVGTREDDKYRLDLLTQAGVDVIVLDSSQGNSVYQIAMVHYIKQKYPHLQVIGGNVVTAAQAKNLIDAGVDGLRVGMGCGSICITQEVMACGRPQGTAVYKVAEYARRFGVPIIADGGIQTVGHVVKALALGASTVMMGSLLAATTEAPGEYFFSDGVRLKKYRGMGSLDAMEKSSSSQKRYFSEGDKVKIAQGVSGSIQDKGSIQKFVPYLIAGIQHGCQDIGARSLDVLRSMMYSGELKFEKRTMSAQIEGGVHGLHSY
IMPDH1(546)-S477D, sequence (P20839 1-509 S477D): as above
IMPDH1(595)-WT, sequence (P20839 1-558 isoform P20839-3 limits assumed): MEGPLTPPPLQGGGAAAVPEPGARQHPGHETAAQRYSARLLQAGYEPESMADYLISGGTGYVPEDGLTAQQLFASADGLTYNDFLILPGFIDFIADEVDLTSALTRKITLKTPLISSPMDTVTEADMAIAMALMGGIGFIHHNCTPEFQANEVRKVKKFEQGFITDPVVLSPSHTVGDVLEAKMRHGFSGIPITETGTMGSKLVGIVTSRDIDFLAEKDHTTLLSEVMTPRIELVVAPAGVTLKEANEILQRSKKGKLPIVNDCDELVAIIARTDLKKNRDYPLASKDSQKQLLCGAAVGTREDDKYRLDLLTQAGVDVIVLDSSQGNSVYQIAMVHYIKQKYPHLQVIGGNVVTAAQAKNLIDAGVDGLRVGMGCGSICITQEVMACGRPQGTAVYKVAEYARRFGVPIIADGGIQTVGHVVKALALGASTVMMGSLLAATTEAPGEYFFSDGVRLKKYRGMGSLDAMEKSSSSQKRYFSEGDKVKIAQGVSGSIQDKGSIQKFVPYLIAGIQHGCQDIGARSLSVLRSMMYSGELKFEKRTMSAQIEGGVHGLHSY
IMPDH1(546)-Y12A, sequence (P20839 1-509 Y12A): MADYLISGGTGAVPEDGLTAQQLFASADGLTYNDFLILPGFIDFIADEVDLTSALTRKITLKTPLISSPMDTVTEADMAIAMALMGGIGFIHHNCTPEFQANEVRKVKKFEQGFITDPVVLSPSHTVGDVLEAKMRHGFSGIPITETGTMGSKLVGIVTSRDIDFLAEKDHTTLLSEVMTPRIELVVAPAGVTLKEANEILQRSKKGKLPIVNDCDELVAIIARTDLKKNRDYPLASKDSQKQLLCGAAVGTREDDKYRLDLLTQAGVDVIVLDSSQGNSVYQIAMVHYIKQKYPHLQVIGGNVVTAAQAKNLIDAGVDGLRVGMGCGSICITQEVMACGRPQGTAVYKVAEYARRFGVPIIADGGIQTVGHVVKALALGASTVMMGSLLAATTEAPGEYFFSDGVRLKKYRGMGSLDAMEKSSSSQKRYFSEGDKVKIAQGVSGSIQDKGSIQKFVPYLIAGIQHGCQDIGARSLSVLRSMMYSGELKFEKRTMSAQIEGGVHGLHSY
IMPDH1(595)-Y12A, sequence (P20839 1-509 Y12A): as above

| pIC50 (IMPDH1(546)-WT) | Hill best-fit (IMPDH1(546)-WT; [1]) | pIC50 (IMPDH1(595)-Y12A-S477D) | Hill best-fit (IMPDH1(595)-Y12A-S477D; [1]) | pIC50 (IMPDH1(595)-Y12A) | Hill best-fit (IMPDH1(595)-Y12A; [1]) | pIC50 (IMPDH1(546)-Y12A-S477D) | Hill best-fit (IMPDH1(546)-Y12A-S477D; [1]) | pIC50 (IMPDH1(595)-S477D) | Hill best-fit (IMPDH1(595)-S477D; [1]) | pIC50 (IMPDH1(546)-S477D) | Hill best-fit (IMPDH1(546)-S477D; [1]) | pIC50 (IMPDH1(595)-WT) | Hill best-fit (IMPDH1(595)-WT; [1]) | pIC50 (IMPDH1(546)-Y12A) | Hill best-fit (IMPDH1(546)-Y12A; [1]) | Structure (SMILES) | Percentage of transfected cells containing filaments (HeLa cells; cells transfected with FLAG-tagged IMPDH1(546)-S477A) [%] | Percentage of transfected cells containing filaments (HeLa cells; cells transfected with FLAG-tagged IMPDH1(546)-S477D) [%] | Percentage of transfected cells containing filaments (HeLa cells; cells transfected with FLAG-tagged IMPDH1(595)-S477D) [%] |
| --- | --- | --- | --- | --- | --- | --- | --- | --- | --- | --- | --- | --- | --- | --- | --- | --- | --- | --- | --- |
| 3.12 | 4.6 | 3.33 | 4.1 | 3.33 | 4.5 | 3.34 | 4.2 | 3.22 | 3.7 | 3.31 | 3.7 | 2.94 | 2.3 | 3.27 | 4.0 | Nc1nc2c(ncn2[C@@H]2O[C@H](COP(=O)(O)OP(=O)(O)OP(=O)(O)O)[C@@H](O)[C@H]2O)c(=O)[nH]1 [GTP, guanosine triphosphate] | – | – | – |
| – | – | – | – | – | – | – | – | – | – | – | – | – | – | – | – | NC(=O)c1ncn([C@@H]2O[C@H](CO)[C@@H](O)[C@H]2O)n1 [ribavirin] | 100 | 2 | 2 |
